# Where a SMILES comes first, the peptide text is derived from it.
# Key:
# Plasmodium falciparum [1] = assay: Antiplasmodial activity against chloroquine-resistant Plasmodium falciparum K1 infected in human erythrocytes assessed as parasite growth inhibition; type: functional, organism-based; details: K1, Erythrocyte
# Plasmodium falciparum [2] = assay: Antiplasmodial activity against chloroquine-resistant Plasmodium falciparum FCR3 infected in human erythrocytes assessed as parasite growth inhibition; type: functional, organism-based; details: FCR-3/Gambia, Erythrocyte
# Plasmodium falciparum [3] = assay: Antiplasmodial activity against Plasmodium falciparum assessed as parasite growth inhibition; type: functional
# [4] = Selectivity index, ratio of EC50 for human HepG2 cells to EC50 for antiplasmodial activity against multidrug-resistant Plasmodium falciparum Dd2 infected in human A-positive erythrocytes; type: toxicity, cell-based; details: read-out: Ratio EC50
# Plasmodium falciparum [5] = assay: Antiplasmodial activity against multidrug-resistant Plasmodium falciparum Dd2 infected in human A-positive erythrocytes assessed as reduction in parasitemia incubated for 72 hrs by fluorescence-based SYBR-Green-1 assay; type: functional, organism-based; details: Dd2, Erythrocyte
# HepG2 = assay: Cytotoxicity against human HepG2 cells assessed as decrease in cell viability measured after 48 hrs by MTS assay; type: cell-based; details: HepG2, 48 h
# How it was run: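 After 48 h at 37 °C and 5% CO2, MTS was added for 4 h and absorbance read at 490 nm. Values were normalized to Triton X-100-lysed wells (0% growth) and untreated wells. EC50 is the mean of triplicate experiments.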
SMILES,EC50 (Plasmodium falciparum [1]) [nM],EC50 (Plasmodium falciparum [2]) [nM],also measured
CCCCCCC/C=C\CCCCCCCC(=O)N[C@H](C(=O)N1C[C@H](C)C[C@H]1C(=O)N[C@H](C(=O)N[C@@H](CC(N)=O)C(=O)N[C@@H](C)[C@H]1N[C@@H](CO)[C@H](O)[C@@H](CCCCCCCCCCCCC)O1)C(C)C)[C@@H](C)O,150,150,–
CCCCCCC/C=C\CCCCCCCC(=O)N[C@H](C(=O)N1C[C@H](C)C[C@H]1C(=O)N[C@H](C(=O)N[C@@H](CC(N)=O)C(N)=O)C(C)C)[C@@H](C)O (HELM PEPTIDE1{[CCCCCCC/C=C\CCCCCCCC(=O)[*:2]].T.[C[C@@H]1C[C@@H](C(=O)[*:2])N([*:1])C1].V.N.[am]}$$$$V2.0),150,150,–
CCC(=O)CCCCC[C@@H]1NC(=O)[C@H]2CCCCN2C(=O)[C@H]([C@@H](C)CC)NC(=O)[C@H](Cc2cn(OC)c3ccccc23)NC1=O [APICIDIN],–,–,MIC (Plasmodium falciparum [3]): 0.19 µM
CC[C@H](C)[C@H](NC(=O)[C@H](C)NC(=O)[C@@H]1CCCN1C(=O)C(C)(C)NC(=O)[C@H](CC(C)C)NC(=O)[C@H](CC(N)=O)NC(=O)C(C)(C)NC(C)=O)C(=O)NC(C)(C)C(=O)N1CCC[C@H]1C(=O)NC(C)(C)C(=O)N[C@@H](CC(C)C)C(=O)NC(C)(C)C(=O)N1CCC[C@H]1C(=O)N[C@H](CO)CC(C)C (HELM PEPTIDE1{[ac].[Aib].N.L.[Aib].P.A.I.[Aib].P.[Aib].L.[Aib].P.[CC(C)C[C@@H](CO)N[*:1]]}$$$$V2.0),–,–,selectivity ratio [4]: > 60; EC50 (Plasmodium falciparum [5]): 420 nM; EC50 (HepG2): > 25000 nM

# Source: ChEMBL document CHEMBL4811229, “Leveraging Peptaibol Biosynthetic Promiscuity for Next-Generation Antiplasmodial Therapeutics” (J Nat Prod, 2021)
